Assay results taken from paper PMC3861362 (Clinical Pharmacology : Advances and Applications, 2013).
Entries after “also recorded” stand apart in the source; their conditions may differ. Where two headings read alike, the source gives them in different places.

How the values were obtained:
[1] = type: in vivo, human (healthy Chinese subjects); settings: for CL renal: plasma and urine, CLR
bovine factor Xa = bovine factor Xa (Bos taurus, UniProt P00743); assay: Plasma anti-Xa activity by chromogenic assay after apixaban dosing; type: in vivo
Chain of bovine factor Xa (P00743 234-492 limits assumed): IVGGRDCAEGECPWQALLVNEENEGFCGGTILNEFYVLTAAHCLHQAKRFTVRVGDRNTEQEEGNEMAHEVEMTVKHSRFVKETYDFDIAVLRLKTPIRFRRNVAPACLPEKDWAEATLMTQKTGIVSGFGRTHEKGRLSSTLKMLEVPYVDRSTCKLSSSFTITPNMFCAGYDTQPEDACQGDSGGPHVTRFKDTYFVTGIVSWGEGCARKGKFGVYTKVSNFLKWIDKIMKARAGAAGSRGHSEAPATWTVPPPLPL
Chain of bovine factor Xa (P00743 41-180 partner limits assumed): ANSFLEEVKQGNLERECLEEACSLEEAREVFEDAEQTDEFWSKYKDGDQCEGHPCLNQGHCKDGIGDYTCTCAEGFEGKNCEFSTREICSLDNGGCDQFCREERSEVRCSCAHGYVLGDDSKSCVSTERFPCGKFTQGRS

[2] = type: in vivo, human (healthy Chinese subjects)
How it was run: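 Dosing was 10 mg once on day 1, then 10 mg twice daily for 6 d, ending with the morning dose on day 9. Subjects were confined to the facility throughout and monitored for adverse events, with physical examinations, vital signs, ECGs and clinical laboratory tests.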

[3] = cited from earlier work
P-glycoprotein = settings: cited from earlier work
[4] = system: breast cancer resistance protein; settings: cited from earlier work
CYP3A4 = settings: minor contribution from other CYP enzymes; cited from earlier work
[5] = multiple doses 10 mg twice daily, one of twelve subjects

## COc1ccc(-n2nc(C(N)=O)c3c2C(=O)N(c2ccc(N4CCCCC4=O)cc2)CC3)cc1 [apixaban]
[1]; human, oral, 10 mg, Mean (SD), multiple doses 10 mg twice daily, day 9, n=12
  CL renal: 20 mL/min
[1]; human, po, 10 mg, Mean (SD), single 10 mg oral dose, day 1, n=12
  CL renal: 19.5 mL/min
[1]; human, plasma, oral, 10 mg, Tmax, Median (min, max), multiple doses 10 mg twice daily, day 9, n=12
  Tmax: 3.5 h
[1]; human, plasma, oral, 10 mg, t½, Mean (SD), multiple doses 10 mg twice daily, day 9, n=12
  half-life: 10.8 h
[1]; human, plasma, po, 10 mg
  AUC(0-inf): 2310 ng·h/mL
  AUC(0-t): 2270 ng·h/mL
  Cmax: 234 ng/mL
[1]; multiple doses 10 mg twice daily
  time at which steady-state conditions were achieved: by the third day of multiple-dose administration
[1]; single 10 mg oral dose, day 1, n=12
  t½, Mean (SD): 11.4 (3.6) hours
Bovine factor Xa; day 9, at 3 hours (peak apixaban concentration), 10 mg twice daily, low-molecular-weight heparin units
  maximum anti-Xa activity, mean (SD): 5.57 (SD, 1.54) IU/mL
Bovine factor Xa; day 9, at 12 hours (trough apixaban concentration), 10 mg twice daily, low-molecular-weight heparin units
  minimum anti-Xa activity, mean (SD): 1.94 (SD, 0.54) IU/mL
Bovine factor Xa; single and multiple doses
  relationship between anti-Xa activity and plasma apixaban concentration: appears to be linear; also recorded: direct linear relationship
[2]; 10 mg twice daily
  severity of adverse events after multiple-dose administration: mild
[2]; healthy Chinese subjects, 10 mg single and twice-daily doses
  overall safety and tolerability: safe and well tolerated
[2]; [5]
  subjects with elevated alanine aminotransferase (ALT): 8%
  subjects with microscopic hematuria: 8%
  subjects with positive fecal blood: 8%
[2]; single-dose apixaban 10 mg
  adverse events after single dose: No adverse events
[2]; whole study
  changes in vital signs, physical examinations, or ECGs: No clinically significant changes
[2]; whole study, 10 mg single and twice-daily doses, n=12
  deaths, serious adverse events, discontinuations, bleeding-related adverse events: no bleeding-related adverse events reported; also recorded: no deaths, other serious adverse events, adverse events leading to discontinuation, or clinically significant bleeding-related adverse events
[3]; Japanese and non-Asian subjects, ref previous studies
  CLR: 0.49 to 1.07 L/h
[3]
  oral bioavailability: ~ 50%
  share of total clearance via the kidneys: 27%
[3]; healthy Western subjects
  mean elimination t½: approximately 12 hours
[3]; oral administration
  share of dose undergoing oxidative metabolism: ~ 25%
  time to Cmax after oral administration: ~ 3 hours
[3]; white and Japanese subjects
  time to Cmax: 2 to 4 h
P-glycoprotein
  P-glycoprotein substrate: substrate
[4]
  breast cancer resistance protein substrate: substrate
CYP3A4
  enzyme mediating oxidative metabolism: primarily mediated via CYP3A4
